From ChEMBL document CHEMBL3112466, “Structure-activity relationship analysis of imidazoquinolines with Toll-like receptors 7 and 8 selectivity and enhanced cytokine induction” (J Med Chem, 2014)
Calls of active or inactive are those of the source. The rule behind the calls is not given here.

Experiments:
[1] = molecular target: T1, TLR7 and TLR8 (Mus musculus) (UniProt P58681+P58682); test: Agonist activity at TLR7/TLR8 in C57BL/6 mouse BMDC assessed as induction of IL-10 production at 30 uM after 3 days by flow cytometric analysis; format: protein assay
T1 sequence (P58681 whole entry, looked up): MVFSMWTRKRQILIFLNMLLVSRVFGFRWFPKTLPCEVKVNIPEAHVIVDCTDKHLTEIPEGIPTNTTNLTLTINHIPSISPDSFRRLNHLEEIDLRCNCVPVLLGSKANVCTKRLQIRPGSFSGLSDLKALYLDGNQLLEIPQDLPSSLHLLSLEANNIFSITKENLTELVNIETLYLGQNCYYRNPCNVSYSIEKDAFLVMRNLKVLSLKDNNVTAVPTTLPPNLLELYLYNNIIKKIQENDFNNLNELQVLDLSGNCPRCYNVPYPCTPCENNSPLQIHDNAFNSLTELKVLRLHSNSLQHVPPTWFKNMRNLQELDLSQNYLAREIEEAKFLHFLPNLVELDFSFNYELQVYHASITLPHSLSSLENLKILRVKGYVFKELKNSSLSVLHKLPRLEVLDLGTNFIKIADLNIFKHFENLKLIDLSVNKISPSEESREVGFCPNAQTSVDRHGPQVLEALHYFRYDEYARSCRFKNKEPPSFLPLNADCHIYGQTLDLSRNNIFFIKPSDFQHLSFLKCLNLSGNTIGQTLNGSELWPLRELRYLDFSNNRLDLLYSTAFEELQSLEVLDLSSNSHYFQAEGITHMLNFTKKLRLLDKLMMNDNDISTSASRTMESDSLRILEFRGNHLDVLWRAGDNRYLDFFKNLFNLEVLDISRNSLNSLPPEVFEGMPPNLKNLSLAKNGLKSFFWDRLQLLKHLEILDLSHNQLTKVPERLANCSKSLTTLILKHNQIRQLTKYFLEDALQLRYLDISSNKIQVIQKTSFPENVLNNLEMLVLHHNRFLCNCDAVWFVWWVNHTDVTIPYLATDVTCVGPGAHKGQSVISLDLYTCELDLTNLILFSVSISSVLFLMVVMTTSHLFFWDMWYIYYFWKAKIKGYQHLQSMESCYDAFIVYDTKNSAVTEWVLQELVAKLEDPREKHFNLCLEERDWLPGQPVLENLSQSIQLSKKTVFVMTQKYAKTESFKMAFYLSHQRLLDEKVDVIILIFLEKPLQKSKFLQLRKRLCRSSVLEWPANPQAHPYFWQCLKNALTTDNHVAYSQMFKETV
T1 sequence (P58682 whole entry, looked up): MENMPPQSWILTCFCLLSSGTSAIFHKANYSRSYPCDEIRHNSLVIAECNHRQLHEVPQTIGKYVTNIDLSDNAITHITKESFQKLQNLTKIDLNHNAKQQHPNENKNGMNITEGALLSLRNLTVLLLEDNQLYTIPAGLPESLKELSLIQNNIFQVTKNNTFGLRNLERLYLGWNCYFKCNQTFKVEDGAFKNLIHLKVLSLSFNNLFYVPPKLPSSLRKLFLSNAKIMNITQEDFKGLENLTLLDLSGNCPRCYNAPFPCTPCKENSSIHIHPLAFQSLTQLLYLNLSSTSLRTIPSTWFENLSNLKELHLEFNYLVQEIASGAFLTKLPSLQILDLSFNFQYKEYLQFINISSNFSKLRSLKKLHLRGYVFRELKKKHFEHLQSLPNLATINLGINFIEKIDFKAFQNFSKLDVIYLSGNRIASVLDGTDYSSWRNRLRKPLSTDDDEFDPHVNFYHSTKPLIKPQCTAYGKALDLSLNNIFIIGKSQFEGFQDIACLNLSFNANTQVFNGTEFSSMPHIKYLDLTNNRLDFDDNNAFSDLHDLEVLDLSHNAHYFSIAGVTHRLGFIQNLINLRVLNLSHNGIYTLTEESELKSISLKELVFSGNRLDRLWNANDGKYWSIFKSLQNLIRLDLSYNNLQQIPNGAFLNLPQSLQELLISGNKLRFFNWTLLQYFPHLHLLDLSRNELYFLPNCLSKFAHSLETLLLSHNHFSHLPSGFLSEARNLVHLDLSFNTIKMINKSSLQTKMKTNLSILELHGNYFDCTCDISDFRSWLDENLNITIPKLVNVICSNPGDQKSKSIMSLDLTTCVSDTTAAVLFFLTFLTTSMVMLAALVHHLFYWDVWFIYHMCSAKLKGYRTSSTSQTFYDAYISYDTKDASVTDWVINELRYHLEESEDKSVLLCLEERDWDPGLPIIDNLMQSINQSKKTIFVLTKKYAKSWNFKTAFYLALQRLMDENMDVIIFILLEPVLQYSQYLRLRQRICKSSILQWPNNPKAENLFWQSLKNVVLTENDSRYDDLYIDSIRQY
Procedure, shortened: (§1)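 BMDCs from femoral marrow of 6−8-week C57BL/6 mice; red cells lysed (0.83% NH₄Cl, 0.1% KHCO₃, 0.009% EDTA); 5 million cells per well cultured six days in complete RPMI with mouse GM-CSF 20 ng/mL. Stimulated with 30 μM compound for 3 days; supernatant cytokines quantified by flow cytometric bead array; measured in triplicate.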

[2] = molecular target: T1, TLR7 and TLR8 (Mus musculus); test: Agonist activity at TLR7/TLR8 in C57BL/6 mouse BMDC assessed as induction of IL-12p40 production at 30 uM after 3 days by flow cytometric analysis; format: protein assay; procedure, shortened: as §1
[3] = molecular target: T1, TLR7 and TLR8 (Mus musculus); test: Agonist activity at TLR7/TLR8 in C57BL/6 mouse BMDC assessed as induction of IL-1beta production at 30 uM after 3 days by flow cytometric analysis; format: protein assay; procedure, shortened: as §1
[4] = molecular target: T1, TLR7 and TLR8 (Mus musculus); test: Agonist activity at TLR7/TLR8 in C57BL/6 mouse BMDC assessed as induction of TNF-alpha production at 30 uM after 3 days by flow cytometric analysis; format: protein assay; procedure, shortened: as §1
[5] = molecular target: T2, Toll-like receptor 8 (Homo sapiens, UniProt Q9NR97); test: Agonist activity at human TLR-8 expressed in HEK293 cells after 24 hrs by SEAP reporter gene assay; format: cell-based
T2 sequence (Q9NR97 whole entry): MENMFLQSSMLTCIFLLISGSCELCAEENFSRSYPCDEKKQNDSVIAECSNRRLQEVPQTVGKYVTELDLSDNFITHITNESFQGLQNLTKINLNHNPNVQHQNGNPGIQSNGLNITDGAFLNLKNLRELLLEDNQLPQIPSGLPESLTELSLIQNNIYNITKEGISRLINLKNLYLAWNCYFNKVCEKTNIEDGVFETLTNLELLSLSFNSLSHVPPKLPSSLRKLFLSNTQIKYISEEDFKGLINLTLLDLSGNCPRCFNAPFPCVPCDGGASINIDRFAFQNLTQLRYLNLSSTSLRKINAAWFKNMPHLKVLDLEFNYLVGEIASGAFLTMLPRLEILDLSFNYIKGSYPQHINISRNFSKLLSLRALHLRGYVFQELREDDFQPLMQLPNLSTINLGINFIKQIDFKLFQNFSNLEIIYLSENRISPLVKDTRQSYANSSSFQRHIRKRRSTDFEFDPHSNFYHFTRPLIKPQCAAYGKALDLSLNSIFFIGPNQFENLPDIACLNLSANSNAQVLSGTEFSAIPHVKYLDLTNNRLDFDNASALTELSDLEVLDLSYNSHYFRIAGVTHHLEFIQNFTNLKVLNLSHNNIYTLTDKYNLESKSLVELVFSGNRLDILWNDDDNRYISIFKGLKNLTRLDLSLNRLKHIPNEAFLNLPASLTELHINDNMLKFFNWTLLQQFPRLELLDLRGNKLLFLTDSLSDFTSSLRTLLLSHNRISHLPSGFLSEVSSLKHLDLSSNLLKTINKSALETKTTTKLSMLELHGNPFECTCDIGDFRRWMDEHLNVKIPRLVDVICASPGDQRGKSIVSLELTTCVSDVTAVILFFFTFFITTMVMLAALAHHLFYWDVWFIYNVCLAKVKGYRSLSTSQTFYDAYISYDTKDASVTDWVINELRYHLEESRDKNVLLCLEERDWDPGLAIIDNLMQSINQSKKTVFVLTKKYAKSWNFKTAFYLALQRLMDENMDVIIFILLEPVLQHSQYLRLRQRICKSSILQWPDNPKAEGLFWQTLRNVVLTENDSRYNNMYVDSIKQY
Procedure, shortened: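 HEK-293 cells transfected with human TLR-7 or TLR-8 plus NF-κB-inducible SEAP reporter; stimulated with 30 μM compound in DMEM/10% FBS for 24 h. Supernatant incubated with Quanti-blue substrate 1 h at 37 °C; SEAP read as absorbance at 650 nm.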

[6] = molecular target: T3, TLR7 and TLR8 (Homo sapiens) (UniProt Q9NYK1+Q9NR97); test: Agonist activity at TLR7/TLR8 in human PBMC assessed as induction of IFN-alpha production at 22.5 uM after 24 hrs by ELISA; format: protein assay
Procedure, shortened: (§2)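 PBMCs isolated by Ficoll from three independent donors, plated in triplicate at 5 × 10⁵ cells per well, exposed to 22.5 μM compound for 24 h. Medium assayed for TNF-α and IFN-γ by flow cytometric bead array, IFN-α by ELISA.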

[7] = molecular target: T3, TLR7 and TLR8 (Homo sapiens); test: Agonist activity at TLR7/TLR8 in human PBMC assessed as induction of IFN-gamma production at 22.5 uM after 24 hrs by flow cytometric analysis; format: protein assay; procedure, shortened: as §2
[8] = molecular target: T3, TLR7 and TLR8 (Homo sapiens); test: Agonist activity at TLR7/TLR8 in human PBMC assessed as induction of TNF-alpha production at 22.5 uM after 24 hrs by flow cytometric analysis; format: protein assay; procedure, shortened: as §2
[9] = molecular target: T4, Toll-like receptor 7 (Homo sapiens, UniProt Q9NYK1); test: Agonist activity at human TLR-7 expressed in HEK293 cells after 24 hrs by SEAP reporter gene assay; format: cell-based
T4 sequence (Q9NYK1 whole entry): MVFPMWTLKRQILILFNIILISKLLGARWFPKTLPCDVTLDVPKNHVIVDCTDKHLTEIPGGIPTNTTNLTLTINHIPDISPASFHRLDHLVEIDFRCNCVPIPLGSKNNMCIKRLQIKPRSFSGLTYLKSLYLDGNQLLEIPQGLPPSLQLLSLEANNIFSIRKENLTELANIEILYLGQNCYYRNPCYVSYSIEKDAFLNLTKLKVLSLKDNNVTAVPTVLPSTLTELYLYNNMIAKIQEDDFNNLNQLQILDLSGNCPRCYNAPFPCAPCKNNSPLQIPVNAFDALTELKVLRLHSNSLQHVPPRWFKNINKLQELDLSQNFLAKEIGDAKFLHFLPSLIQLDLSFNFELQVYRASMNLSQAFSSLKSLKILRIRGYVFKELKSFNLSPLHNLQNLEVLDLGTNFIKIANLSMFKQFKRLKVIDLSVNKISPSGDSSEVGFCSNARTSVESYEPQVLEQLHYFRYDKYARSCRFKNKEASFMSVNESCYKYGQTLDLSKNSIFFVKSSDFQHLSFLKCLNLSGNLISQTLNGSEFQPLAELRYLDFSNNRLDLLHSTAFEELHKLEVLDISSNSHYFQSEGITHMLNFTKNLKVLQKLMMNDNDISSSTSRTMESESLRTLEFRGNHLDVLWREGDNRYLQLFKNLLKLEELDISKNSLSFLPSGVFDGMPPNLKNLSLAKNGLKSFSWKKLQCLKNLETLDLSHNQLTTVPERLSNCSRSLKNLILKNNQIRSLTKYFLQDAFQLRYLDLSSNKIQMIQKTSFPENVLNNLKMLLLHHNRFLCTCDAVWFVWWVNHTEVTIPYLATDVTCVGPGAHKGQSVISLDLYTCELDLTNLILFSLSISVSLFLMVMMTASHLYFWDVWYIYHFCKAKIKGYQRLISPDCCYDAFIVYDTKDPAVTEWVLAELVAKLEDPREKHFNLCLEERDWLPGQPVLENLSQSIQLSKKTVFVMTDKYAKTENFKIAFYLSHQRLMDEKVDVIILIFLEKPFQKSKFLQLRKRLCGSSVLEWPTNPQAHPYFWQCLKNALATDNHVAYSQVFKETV

Compound	Activity [1] [pg/mL]	Activity [2] [pg/mL]	Activity [3] [pg/mL]	Activity [4] [pg/mL]	EC50 [5]	Activity [6]	Activity [7]	Activity [8]	EC50 ([9]; read-out: EC50) [µM]	EC50 ([9]; hek293)
COC(=O)c1ccc2c(c1)nc(N)c1nc(Cc3ccccc3)n(CC(C)(C)O)c12	15	500	60	971	Not Active	–	–	–	–	–
CCCCc1nc2c(N)nc3cc(C(=O)OC)ccc3c2n1C[C@H](C)O	25	597	301	1190	–	Active	Active	Active	–	–
CCCCc1nc2c(N)nc3cc(C(=O)OC)ccc3c2n1CC(C)O (racemic)	22	533	275	1200	–	Active	Active	Active	–	–
CCOCc1nc2c(N)nc3ccccc3c2n1CC(C)(C)O	49	236	16	1740	–	–	–	Active	–	–
CCCCc1nc2c(N)nc3cc(C(=O)OC)ccc3c2n1C[C@@H](C)O	20	416	157	1160	–	Active	Active	Active	–	–
CCCCc1nc2c(N)nc3cc(C(=O)OC)ccc3c2n1CCO	18	290	109	1210	–	–	–	–	–	–
CCCCc1nc2c(N)nc3cc(C(=O)OC)ccc3c2n1CCOC	22	267	484	1370	Not Active	–	–	–	–	–
COC(=O)c1ccc2c(c1)nc(N)c1ncn(CC(C)(C)O)c12	9	8	6	40	Not Active	–	–	–	–	Not Active
CC(C)Cn1cnc2c(N)nc3ccccc3c21 [IMIQUIMOD]	17	133	19	308	Not Active	–	–	–	10.7	–
CCCCc1nc2c(N)nc3cc(C(=O)OC)ccc3c2n1CCOCc1ccccc1	25	136	104	2240	–	–	–	–	–	–

The next lines start with the values.

Activity [1] [pg/mL]	Activity [2] [pg/mL]	Activity [3] [pg/mL]	Activity [4] [pg/mL]	EC50 [5]	Activity [6]	Activity [7]	Activity [8]	EC50 ([9]; read-out: EC50) [µM]	EC50 ([9]; hek293)	Compound
37	312	1010	1810	–	Active	Active	Active	–	–	CCCCCc1nc2c(N)nc3cc(C(=O)OC)ccc3c2n1CC(C)(C)O
24	78	11	1170	Not Active	–	–	–	–	–	CCc1nc2c(N)nc3cc(C(=O)OC)ccc3c2n1CC(C)(C)O
27	73	13	819	Not Active	–	–	–	–	–	COC(=O)c1ccc2c(c1)nc(N)c1nc(C)n(CC(C)(C)O)c12
24	393	108	1100	–	–	–	–	1.5	–	CCCCc1nc2c(N)nc3cc(C(=O)OC)ccc3c2n1CC(C)(C)O
23	365	33	1170	Not Active	–	–	–	–	–	CCCc1nc2c(N)nc3cc(C(=O)OC)ccc3c2n1CC(C)(C)O
